Compounds with a hit are over-represented: about 1.5% of the library has one in this group of screens.
S100A4 inh HTS: S100A4-myosin IIA interaction inhibition; S100A4/TAMRA-MyoIIA peptide fluorescence polarization; inhibition, % at 10.7 µM; P26447; 360,000 tested, 0.14% active;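 active means mean inhibition of at least 70% across replicates, with every replicate also reaching that level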
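Test system – S100A4 monomer (human) · Compound – single-point compound testing · Schedule – 5 min incubation before reading · Probe or stimulus – TAMRA-labelled myosin IIA heavy-chain peptide probe, 5 nM · Benchmarks – neutral control DMSO, positive control TFP · Medium – Calcium-containing HEPES buffer, pH 7.2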
PKA-R2B activ: activates the human PKA-R2B holoenzyme complex; P22694+P31323; PKA-R2B holoenzyme dissociation, Cy5-IP20 fluorescence polarization; R2B truncated from residue 108, S112A mutant; 0% DMSO only, 100% 113 µM cGMP; activation, % at 11.4 µM; 340,000 tested, 0.079% active; AID 504700;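 active means activation above a cutoff set at the mean over all compounds plus 3 SD, cut at about 18% in these data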;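 further: higher means more holoenzyme dissociation and a rise in polarization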
Target sequence (P31323 whole entry, looked up, other chains not shown, the tested form may be a part): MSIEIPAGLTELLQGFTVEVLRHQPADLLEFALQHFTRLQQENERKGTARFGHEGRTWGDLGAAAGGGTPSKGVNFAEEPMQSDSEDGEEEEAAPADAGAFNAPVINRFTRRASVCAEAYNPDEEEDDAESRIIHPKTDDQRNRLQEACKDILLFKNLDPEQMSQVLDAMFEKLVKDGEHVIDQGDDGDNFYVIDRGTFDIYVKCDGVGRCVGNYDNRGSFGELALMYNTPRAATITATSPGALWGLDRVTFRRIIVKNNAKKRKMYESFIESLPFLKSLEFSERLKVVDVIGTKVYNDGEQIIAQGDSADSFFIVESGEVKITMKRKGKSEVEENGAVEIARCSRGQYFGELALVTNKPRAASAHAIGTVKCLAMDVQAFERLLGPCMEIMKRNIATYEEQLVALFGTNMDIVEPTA
PKA-R1A activ: activators of PKA-R1A complex | 340,000 tested, 0.083% active | activation, % at 11.4 µM | PKA-R1A dissociation, Cy5-IP20 fluorescence polarization; scaled: DMSO 0%, 113 µM cGMP 100%;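 active means percent activation above the mean of all tested compounds plus 3 SD, cut at about 19% in these data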;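 further: higher means more PKAc released from R1A so a rise in polarization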
SIRT5 block: inhibitors of human sirtuin-5 desuccinylase; Q9NXA8; Purified SirT5, succinyl-peptide AMC, trypsin-coupled fluorescence; inhibition, % at 15 µM; 330,000 tested, 1.1% active; AID 652115; in the data active means inhibition above about 15%
Target sequence (Q9NXA8 whole entry, looked up): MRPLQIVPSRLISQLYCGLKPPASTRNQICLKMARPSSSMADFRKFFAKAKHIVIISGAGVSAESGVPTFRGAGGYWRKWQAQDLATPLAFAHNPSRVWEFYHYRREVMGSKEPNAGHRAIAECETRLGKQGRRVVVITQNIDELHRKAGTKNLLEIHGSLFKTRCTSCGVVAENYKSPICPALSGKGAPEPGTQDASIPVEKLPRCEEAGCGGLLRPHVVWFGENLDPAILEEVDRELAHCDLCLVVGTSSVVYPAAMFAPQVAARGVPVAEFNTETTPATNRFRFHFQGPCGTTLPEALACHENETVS
CRFR2-BP antag: CRF-BP/CRF-R2 complex antagonism | HEK293 CRF-R2/CRF-BP, CRF-induced calcium fluorescence | inhibition, % at 11.8 µM | 350,000 tested, 0.59% active | AID 588475;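 active means inhibition of the ligand-induced calcium signal above about 50% at the single tested concentration, limit read from the data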
Large screens that a line does not name were inactive.

COCC(=O)N1C[C@@H](C)[C@H](OC)CN(C)C(=O)c2cc(NC(=O)C3CCC3)ccc2OC[C@@H]1C	none (no result: PKA-R2B activ, PKA-R1A activ, CRFR2-BP antag)
O=C(Nc1ccc(C(=O)O)cc1)/C(=C\c1ccco1)NC(=O)c1ccc(Br)o1	none
NC(=S)NN=C1CCC2(CCCCC2)CC1	SIRT5 block 25
Cc1ccc(N(C(=O)c2nsc(Cl)c2Cl)C(C(=O)NC2CCCC2)c2ccc(O)cc2)cc1C (stereo not drawn)	CRFR2-BP antag 88
C[C@H](CO)N1C[C@H](C)[C@@H](CN(C)Cc2cccc(C(=O)O)c2)Oc2cc(Br)ccc2S1(=O)=O	none
Cc1nc2[nH]c(=S)[nH]c(=O)c2nc1C	none
CSc1nc2ccc(Br)cc2[nH]1	SIRT5 block 15
C[C@H]1CN([C@@H](C)CO)S(=O)(=O)c2ccc(C3=CCCCC3)cc2O[C@H]1CN(C)C(=O)c1ccccc1	none (no result: PKA-R2B activ, PKA-R1A activ, CRFR2-BP antag)
C[C@@H]1CCCCO[C@H](CN(C)S(=O)(=O)c2ccc(Cl)cc2)[C@@H](C)CN([C@@H](C)CO)C(=O)c2cc(NS(=O)(=O)c3ccc(F)cc3)ccc2O1	S100A4 inh HTS 120.2 (no result: PKA-R2B activ, PKA-R1A activ, CRFR2-BP antag)
CCS(=O)(=O)N1CCC2(CC1)CN(Cc1ccc3c(c1)OCO3)[C@@H](CO)c1c2c2ccc(OC)cc2n1C	none (no result: PKA-R2B activ, PKA-R1A activ, CRFR2-BP antag)
Cc1cc(=O)[nH]c(SCC(=O)Nc2ccc(Br)cc2)c1C#N	CRFR2-BP antag 63 (no result: S100A4 inh HTS, SIRT5 block)
CCN(CC(=O)Nc1c(F)cccc1F)C(=O)c1ccc2c(=O)n3c(nc2c1)CCC3	CRFR2-BP antag 104
COc1ccc(S(=O)(=O)N(C)C[C@H]2Oc3ccc(NS(C)(=O)=O)cc3C(=O)N([C@@H](C)CO)C[C@H]2C)cc1	none (no result: PKA-R2B activ, PKA-R1A activ, CRFR2-BP antag)
CC(C)(C)OC(=O)NOCC(=O)N(CC(=O)c1ccccc1)Cc1ccccc1	SIRT5 block 27
COCCNc1nc2c(S(=O)(=O)c3cc(C)ccc3C)nnn2c2ccccc12	CRFR2-BP antag 50.3
Cc1cc2c(NCCc3ccccc3)ncnc2s1	none
O=C(Nc1ccccc1)N1C[C@@H]2[C@H](c3ccccc31)[C@@H](CO)N2CC1CCCC1	SIRT5 block 19 (no result: PKA-R2B activ, PKA-R1A activ, CRFR2-BP antag)
COc1cc(/C=N/NC(=S)Nc2cccc(C(=O)O)c2)cc(OC)c1OC	SIRT5 block 23.4
C[C@@H]1CN([C@@H](C)CO)C(=O)c2cc(NC(=O)C3CCCCC3)ccc2O[C@@H](C)CCCCO[C@@H]1CN(C)C(=O)Nc1ccc(F)cc1	none (no result: PKA-R2B activ, PKA-R1A activ, CRFR2-BP antag)
C[C@@H]1CCCCO[C@@H](CN(C)S(=O)(=O)c2ccc(F)cc2)[C@@H](C)CN([C@@H](C)CO)C(=O)c2cc(NS(=O)(=O)c3ccc(Cl)cc3)ccc2O1	none (no result: PKA-R2B activ, PKA-R1A activ, CRFR2-BP antag)
CCOC(=O)N1CCN(C(=O)/C(=C\c2cccs2)NC(=O)c2cccs2)CC1	none
COc1ccc(CN2C[C@H](O)COC[C@@H]3O[C@H](CC(=O)N4CCc5ccccc5C4)CC[C@H]32)cc1	SIRT5 block 15 (no result: PKA-R2B activ, PKA-R1A activ, CRFR2-BP antag)
C[C@H](CO)N1C[C@H](C)[C@H](CN(C)S(C)(=O)=O)Oc2ncc(/C=C/c3ccccc3)cc2C1=O	none (no result: PKA-R2B activ, PKA-R1A activ, CRFR2-BP antag)
Cc1noc(C)c1NC(=O)Nc1ccc2c(c1)C(=O)N([C@H](C)CO)C[C@H](C)[C@H](CN(C)C(=O)Nc1ccc(F)cc1)OCCCC[C@@H](C)O2	none (no result: PKA-R2B activ, PKA-R1A activ, CRFR2-BP antag)
CCOC(=O)c1c(C)[nH]c(C)c1C(=O)COC(=O)c1cc(OC)cc(OC)c1	none
O=C(CCN1C(=O)/C(=C/c2ccccc2Cl)SC1=S)Nc1ccccc1C(=O)O	SIRT5 block 17.8
O=C1N=c2ccccc2=C1c1sc(Nc2ccc(O)cc2)nc1O	CRFR2-BP antag 60
C[C@H](CO)N1C[C@H](C)[C@@H](CN(C)S(=O)(=O)c2ccc(F)cc2)OCCCC[C@H](C)Oc2ccc(NS(=O)(=O)c3ccc(Cl)cc3)cc2C1=O	none (no result: PKA-R2B activ, PKA-R1A activ, CRFR2-BP antag)
COc1ccc(C2/C(=C(/O)c3ccc(S(=O)(=O)N4CCOCC4)cc3)C(=O)C(=O)N2CCN2CCOCC2)cc1 (stereo not drawn)	none
Cc1ccc(S(=O)(=O)ON2C(=O)c3ccccc3C2=O)c(C)c1	CRFR2-BP antag 63 (no result: SIRT5 block)
COc1ccc(NC(=O)N[C@@H]2CC[C@@H](CCNS(=O)(=O)c3ccccc3F)O[C@@H]2CO)cc1	none (no result: PKA-R2B activ, PKA-R1A activ, CRFR2-BP antag)
C[C@@H]1CN([C@@H](C)CO)C(=O)c2cc(C#C[C@@H](C)O)cnc2O[C@@H]1CN(C)C(=O)Nc1ccc(C(F)(F)F)cc1	none (no result: PKA-R2B activ, PKA-R1A activ, CRFR2-BP antag)
CCCc1cc(=O)[nH]c(SCC(=O)N(CCC#N)c2ccc3c(c2)OCCO3)n1	CRFR2-BP antag 97.5
COc1ccccc1CN1[C@@H](CO)[C@@H]2c3ccccc3N(C(=O)c3cccnc3)C[C@@H]21	none (no result: PKA-R2B activ, PKA-R1A activ, CRFR2-BP antag)
COc1cc2[nH]c(=O)n(CCCCCC(=O)NC3CCCC3)c(=O)c2cc1OC	CRFR2-BP antag 67
CC(C)N(C(=O)[C@H]1C[C@H](CC(=O)NCc2cccc(C(F)(F)F)c2)C(=O)N2CCc3c([nH]c4cc(CCC(=O)N(C)C)ccc34)[C@]12C)C(C)C	SIRT5 block 24
CC1=C(C(=O)OC(C)(C)C)C(c2cccc3ccccc23)NC(=O)N1 (stereo not drawn)	CRFR2-BP antag 65.4
O=C(NCc1ccncc1)c1ccc(Oc2ccccc2)cc1	none
C[C@@H]1CN([C@@H](C)CO)C(=O)c2cccc(NC(=O)Nc3ccc(C(F)(F)F)cc3)c2O[C@@H]1CN(C)Cc1ccccc1	none (no result: PKA-R2B activ, PKA-R1A activ, CRFR2-BP antag)
O=C(CN1C(=O)/C(=C\c2ccco2)SC1=S)Nc1ccc(O)cc1C(=O)O	SIRT5 block 48.5
COc1ccc(OCCCC(=O)Nc2cccnc2)cc1	CRFR2-BP antag 53 (no result: S100A4 inh HTS, SIRT5 block)
O=C(C[C@H]1C[C@@H]2c3cc(NC(=O)Nc4ccccc4)ccc3O[C@@H]2[C@H](CO)O1)NC1CCCC1	SIRT5 block 0.5 (no result: PKA-R2B activ, PKA-R1A activ, CRFR2-BP antag)
O=C(CCSc1ccccc1)NCC1CCCO1 (stereo not drawn)	none (no result: S100A4 inh HTS, SIRT5 block)
CC(C(=O)O)N(C(=O)c1ccccc1)c1ccc(F)cc1 (stereo not drawn)	SIRT5 block 26
CCOc1ccc(C(=O)NNC(=O)CCNC(=O)c2ccc(Br)cc2)cc1OC	none
C[C@@H]1CN([C@H](C)CO)C(=O)c2cc(NS(=O)(=O)c3ccc(Cl)cc3)ccc2O[C@@H]1CN(C)Cc1ccc(-c2ccccc2)cc1	SIRT5 block 30 (no result: PKA-R2B activ, PKA-R1A activ, CRFR2-BP antag)
O=C(O)COc1ccccc1/C=C1\SC(=S)N(NC(=O)c2ccccc2O)C1=O	SIRT5 block 21.1
C[C@@H]1CN([C@H](C)CO)C(=O)c2cccc(NC(=O)Nc3ccc(C(F)(F)F)cc3)c2O[C@H]1CN(C)S(=O)(=O)c1cccs1	SIRT5 block 16.6
CC(=O)Nc1ccc(/C(C)=N/NC(=O)c2ccc(CN3CCOCC3)cc2)cc1	SIRT5 block 35.2
C[C@@H]1CN([C@@H](C)CO)C(=O)c2cccc(NC(=O)Nc3ccccc3)c2O[C@@H]1CN(C)Cc1ccc(C(F)(F)F)cc1	SIRT5 block 103 (no result: PKA-R2B activ, PKA-R1A activ, CRFR2-BP antag)
CCN(CC)C(=O)[C@H]1C[C@H](CC(=O)NC/C=C(\C)CCC=C(C)C)C(=O)N2CCc3c([nH]c4cc(CCC(=O)N(C)C)ccc34)[C@]12C	CRFR2-BP antag 67 (no result: S100A4 inh HTS, SIRT5 block)
COC(=O)[C@]12CCCCC=C1N(Cc1cccc3ccccc13)C(=O)[C@H](CC(=O)NCCCCc1ccccc1)C2	none (no result: PKA-R2B activ, PKA-R1A activ, CRFR2-BP antag)
CN(C)c1nc(N2CCN(c3ccccc3)CC2)c(C#N)c(=O)o1	none (no result: S100A4 inh HTS, SIRT5 block)
O=C(Nc1cccnc1)c1ccc(-c2cc(Cl)ccc2Cl)o1	none
CC(=O)Nc1cccc(NC(=O)CSc2nnc(NC(=O)c3ccco3)s2)c1	none

Screening data: PubChem BioAssay, several laboratories
